Only some compounds are listed: those with a hit (about 9.4% of all), similar ones and a draw of the others.
Beta cell apopt: inhibitors of cytokine-induced beta cell apoptosis, primary screen, luminescence; INS-1E cytokine-induced death, ATP luminescence, 48 h; percent of positive-control rescue, neutral wells zero; protection from apoptosis, % (concentration not given with the values); 300,000 tested, 0.8% active; AID 435005, 2010;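 active = Every replicate reaches about 75%, or at least half do and their mean reaches it too, limit read from the data; inconclusive = At least half of replicates reach the limit but their mean does not; inactive = Under half of replicates reach the limit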;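 also: 0% = cytokine-treated negative control wells and 100% = positive control rescue; higher means more ATP so stronger rescue from cytokine killing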
Lmaj promast: Leishmania major promastigote growth inhibition, primary screen; inhibition, % at 10 µM; Leishmania major promastigotes, resazurin fluorescence viability; 200,000 tested, 9% active; in the data active = inhibition above about 50%;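 also: promastigotes grown with compound for 44 hours at 28 °C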
CSC inhib: cancer stem cell viability inhibitors, primary screen, luminescence. cancer stem cell-like cells viability. inhibition, % at 7.5 µM. 300,000 tested, 1.1% active; in the data active = inhibition above about 75%; inconclusive = no clear call, values can overlap the other calls; tested in HMLE shEcad cells
Mdm2 MdmX PPI: inhibitors of human Mdm2-MdmX association, primary screen, cell-based, luminescence, split luciferase, SaOS-2, uHTS. Protein Mdm4 (Homo sapiens) + E3 ubiquitin-protein ligase Mdm2 (Homo sapiens), …. SaOS-2 split-luciferase Mdm2/MdmX complementation. AID 485346, 2010. 330,000 tested, 3% active. inhibition, % at 8 µM;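 active = inhibition of at least 50% at 8 µM in the primary screen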
T cruzi repl: inhibitors of intracellular T. cruzi growth, primary screen, luminescence, NIH3T3 host cells; 300,000 tested, 1.4% active; inhibition, % (concentration not given with the values); T. cruzi beta-gal in NIH3T3, 90 h; AID 1885, 2009;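 active = mean inhibition across valid replicates above about 55%, limit read from the data; inconclusive = mean below that limit but half or more replicates reach it; inactive = mean below it, under half of replicates reach it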;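 also: signal also drops with host cell toxicity which is not excluded here; 0% = plate median of DMSO wells and 100% = zero luminescence signal; higher percent means less beta-gal luminescence so fewer parasites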
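Material: NIH/3T3 host cells with β-galactosidase reporter T. cruzi; Input: 5,000 host fibroblasts per well; Medium: DMEM, 2% fetal bovine serum; Compound: 50 nL DMSO compound solution per well; Schedule: 3 h host attachment, then at least 90 h co-culture; Detection: luminescent β-galactosidase signal after 60 min lysis.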
SKKanGAS inh: S. pyogenes SKKanGAS growth inhibitors in kanamycin, primary screen, streptokinase expression inhibitor project, SKKanGAS strain, BacTiter-Glo luminescence; 6 h; inhibition, % at 7.5 µM; 300,000 tested, 1.3% active; AID 1662, 2009;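 active = mean replicate score, as percent of positive control median, at least 50; inconclusive = mean below 50 but one replicate at or above 50; inactive = mean and every replicate below 50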;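 also: strain carries kanamycin resistance gene driven by streptokinase promoter and grows in 40 µg/ml kanamycin; loss of luminescence reflects streptokinase promoter inhibition or plain growth inhibition; 0% = median of DMSO wells and 100% = positive control at its reference dose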
Lmaj promast 1uM: Leishmania major promastigote growth inhibition, confirmation, 1 µM repeat of primary hits | shares compounds with Lmaj promast | L. major promastigote growth, resazurin fluorescence, 48 h | inhibition, % at 1 µM | 1,100 tested, 13% active;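 active = inhibition above about 50% in both repeat tests, limit read from the data; inconclusive = one repeat under the set limit, the other over it; inactive = both repeats under the set limit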
An asterisk follows results filed as active; ? = inconclusive; . = no result given.

SMILES	Beta cell apopt	Lmaj promast	CSC inhib	Mdm2 MdmX PPI	T cruzi repl	SKKanGAS inh	Lmaj promast 1uM
Cc1c2ccccc2nc2c(F)c(NC(C)C)c(F)c(F)c12	-6.3	50.5*	7.7	.	-24.7	16.5	9.5
N#Cc1cc(Oc2ccc3ccccc3c2)c(-n2nnc3ccccc32)cc1C#N	9.1	52.1*	4.0	31.5	.	5.6	95.7*
CC(/C=C/c1ccccc1F)=N\NC(=O)c1cccc(F)c1	16.6	90.2*	.	-10.8	17.8	35.9	.
COc1ccc(NC(=O)COC(=O)c2ccc(S(=O)(=O)N(C)c3ccccc3OC)cc2)c(OC)c1	.	98.5*	.	.	.	.	-6.4
CCN(C(=O)c1ccc(C(C)(C)C)cc1)c1nnc(Cn2nnc3ccccc32)s1	111.8*	54.2*	62.0	45.8	38.7	23.2	36.0
O=C(CN1CCC(Cc2ccccc2)CC1)NC(=O)NCc1ccccc1	-2.0	7.0	-1.4	23.7	-1.5	-16.0	.
COc1ccccc1NS(=O)(=O)c1cccc(C(=O)N/N=C/c2ccc(C)o2)c1	-1.0	3.0	-12.8	24.3	-10.3	0.2	.
C(=C\c1nnc2c3ccccc3ncn12)/c1ccccc1	-1.2	55.1*	37.2	.	-21.9	-8.1	-23.0
COc1ccc(N2COC3c4cccc5cccc(c45)C32)cc1 (stereo not given)	22.4	75.2*	31.6	-1.9	-6.6	5.7	-3.3
O=C(Nc1cccc(S(=O)(=O)N2CCCCCC2)c1)C1CCN(C(=O)c2ccc(Cl)cc2)CC1	3.2	.	-4.3	31.4	1.4	8.7	.
CCn1c(N2CCN(S(=O)(=O)c3ccc(Cl)cc3)CC2)nc2ccccc21	14.7	81.1*	5.8	-5.5	87.5*	-0.9	-6.4
COc1cc(/C=N/NC(=O)CNc2n[nH]c(=O)[nH]c2=O)ccc1OCc1ccccc1	0.8	.	-6.2	-12.3	-10.9	0.2	.
CN1[C@@H](CC(=O)c2ccccc2)CCC[C@H]1C[C@H](O)c1ccccc1	.	88.5*	.	-14.8	.	.	.
COc1ccc(-n2c(SCC(=O)O)nc3sc4c(c3c2=O)CCCC4)cc1	-12.7	.	-6.6	12.0	-6.8	17.8	.
O=C(CNCc1cccnc1)Nc1cc(C(F)(F)F)ccc1N1CCOCC1	-6.8	.	-0.5	-33.8	2.8	6.6	.
CCCn1c(-c2ccc(OC)cc2)nc2ccccc21	30.5	96.2*	2.8	24.9	11.0	-6.4	12.4
Cc1cccc(NCCC(=O)c2ccc(Br)cc2)c1	5.3	53.8*	12.7	2.2	32.0	0.3	-11.1
CC1CCCN(CC(O)COc2ccc(-c3ccccc3)cc2)C1 (stereo not given)	5.6	.	-2.5	30.0	-3.5	-1.2	.
O=C(Nc1ccccc1Cl)c1ccc(-n2cccn2)c([N+](=O)[O-])c1	-1.6	6.3	2.4	8.2	2.5	5.2	.
COc1c(C)cc(S(=O)(=O)NCc2ccccn2)c(C)c1C	-7.9	.	-15.5	-6.0	4.5	-4.7	.
CC(C)CCn1c(O)c(N=Nc2ccccn2)c2ccccc21	1.0	69.4*	2.1	-2.2	15.6	6.6	-6.6
CN(CCCN1c2ccccc2CCc2ccccc21)CC(=O)c1ccc(Cl)cc1	0.9	.	-4.4	16.2	4.7	2.8	.
Cc1noc(/C=C/N(C)C)c1S(=O)(=O)N(C)Cc1ccc(F)cc1	18.6	.	7.5	14.6	-9.4	22.5	.
Cc1cc(/C=C(/C#N)c2nc3ccccc3[nH]2)c(C)n1-c1cccc([N+](=O)[O-])c1	23.5	88.0*	19.4	24.2	41.0	13.5	17.4
COc1cccc(CN2CCC(CO)(CC3CCCCO3)CC2)c1 (stereo not given)	-2.6	2.2	-4.5	2.6	9.6	5.4	.
Cc1cccc(N2CCN(C(=O)CCC(=O)N3CC(C)Oc4ccc(C)cc43)CC2C)c1 (stereo not given)	-2.9	.	-1.9	-7.0	15.8	-8.1	.
Cc1cc(NC(=O)c2cccc(S(=O)(=O)N3c4ccccc4CC3C)c2)no1 (stereo not given)	1.7	.	10.8	25.0	19.0	-0.6	.

High-throughput results as filed in PubChem.
